Data set [1] addresses T1, Solute carrier family 22 member 6 (Homo sapiens, UniProt Q4U2R8).
T1 sequence (Q4U2R8 whole entry): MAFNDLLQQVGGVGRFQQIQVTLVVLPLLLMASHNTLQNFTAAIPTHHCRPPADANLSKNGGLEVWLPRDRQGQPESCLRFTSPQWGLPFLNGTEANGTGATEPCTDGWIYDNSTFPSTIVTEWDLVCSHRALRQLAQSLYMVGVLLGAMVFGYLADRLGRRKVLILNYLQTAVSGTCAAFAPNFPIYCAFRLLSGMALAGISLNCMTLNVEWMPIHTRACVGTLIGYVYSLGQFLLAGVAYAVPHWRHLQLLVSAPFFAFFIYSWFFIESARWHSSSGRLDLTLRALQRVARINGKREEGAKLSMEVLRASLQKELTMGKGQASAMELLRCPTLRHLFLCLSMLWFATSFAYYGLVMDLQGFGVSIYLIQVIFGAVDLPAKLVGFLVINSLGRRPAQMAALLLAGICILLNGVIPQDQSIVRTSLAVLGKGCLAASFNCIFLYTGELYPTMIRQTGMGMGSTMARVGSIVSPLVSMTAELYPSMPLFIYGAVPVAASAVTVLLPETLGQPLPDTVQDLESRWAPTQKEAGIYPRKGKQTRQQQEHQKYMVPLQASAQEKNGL
Kind of data set: Inhibition of human OAT1 expressed in HEK293 cells assessed as 6-CF uptake after 5 mins by fluorescence assay. To be noted: for inhibition (INH): human, hek293, 5 min. The data set is classed as cell-based. The method in brief: (§1)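 Stably transfected HEK293 cells (human OAT1, OAT3, OCT1, OCT2, OATP1B3, OATP2B1) and mock cells were assayed 16 h after seeding in HEPES uptake buffer, pH 7.2, with fluorescent probe ± compound. Incubation was 5 min for OAT1/3 and OATPs, and 10 min for OCT1/2. Reference inhibitors were probenecid (OATs), quinine (OCTs) and rifampicin (OATPs). Uptake was stopped with ice-cold PBS and cells were lysed in Tris/Triton. Fluorescence was normalised to BCA protein; triplicates, repeated 2–3 times.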

The nature of data set [2]: Toxicity in ip dosed DBA/2 mouse assessed as reduction in 15% body weight administered as daily dose for 3 days. The note with it: in vivo. The data set is classed as organism-based. The method in brief:
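Adult male DBA/2 mice were dosed i.p. at 10 mL kg−1, with 5 per group. Controls (n = 8) received saline. MTD was the dose allowing 15% median body-weight loss with no toxic deaths or marked change in general signs within 3 days.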

The target in data set [3] is T2, Solute carrier family 22 member 2 (Homo sapiens, UniProt O15244).
T2 sequence (O15244 whole entry): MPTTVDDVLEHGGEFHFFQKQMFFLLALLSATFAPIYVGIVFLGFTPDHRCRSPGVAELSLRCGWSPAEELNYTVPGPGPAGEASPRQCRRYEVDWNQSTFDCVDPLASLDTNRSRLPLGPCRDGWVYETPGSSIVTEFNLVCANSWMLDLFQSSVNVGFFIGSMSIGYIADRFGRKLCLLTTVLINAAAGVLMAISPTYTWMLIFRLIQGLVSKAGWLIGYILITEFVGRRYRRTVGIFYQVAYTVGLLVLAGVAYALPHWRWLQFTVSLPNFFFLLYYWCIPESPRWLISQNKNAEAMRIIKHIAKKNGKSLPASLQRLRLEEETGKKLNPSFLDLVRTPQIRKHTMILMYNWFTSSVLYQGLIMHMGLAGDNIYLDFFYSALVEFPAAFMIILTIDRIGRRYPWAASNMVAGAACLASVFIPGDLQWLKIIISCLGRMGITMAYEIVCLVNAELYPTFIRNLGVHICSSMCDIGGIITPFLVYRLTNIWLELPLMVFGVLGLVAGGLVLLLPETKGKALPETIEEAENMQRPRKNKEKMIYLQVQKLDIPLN
Kind of data set: Inhibition of human OCT2 expressed in HEK293 cells assessed as Asp+ uptake after 10 mins by fluorescence assay. The data set is classed as cell-based. The note with it: for inhibition (INH): human, hek293, 10 min. The method in brief: as §1

In data set [4] the target is T3, Solute carrier family 22 member 1 (Homo sapiens, UniProt O15245).
T3 sequence (O15245 whole entry): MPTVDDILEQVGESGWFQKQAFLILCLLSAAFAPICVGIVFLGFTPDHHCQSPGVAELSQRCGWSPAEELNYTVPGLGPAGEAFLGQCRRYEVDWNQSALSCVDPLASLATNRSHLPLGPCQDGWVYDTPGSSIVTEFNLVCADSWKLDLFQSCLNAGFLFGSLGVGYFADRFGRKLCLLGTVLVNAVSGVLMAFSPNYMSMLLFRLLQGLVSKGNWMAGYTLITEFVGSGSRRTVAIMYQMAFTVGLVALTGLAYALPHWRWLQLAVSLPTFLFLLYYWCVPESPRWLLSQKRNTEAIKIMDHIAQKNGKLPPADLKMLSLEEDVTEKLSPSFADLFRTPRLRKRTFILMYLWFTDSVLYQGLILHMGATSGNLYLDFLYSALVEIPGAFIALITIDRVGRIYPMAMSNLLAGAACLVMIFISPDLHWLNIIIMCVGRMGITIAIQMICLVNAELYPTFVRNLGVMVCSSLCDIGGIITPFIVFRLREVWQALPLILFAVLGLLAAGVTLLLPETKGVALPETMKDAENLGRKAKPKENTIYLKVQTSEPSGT
Kind of data set: Substrate activity at human OCT1 expressed in HEK293 cells assessed as compound uptake by HPLC-UV method. The data set is classed as ADME, cell-based.

A short description of data set [5]: Cytotoxicity against HEK293FT cells expressing GLUT1 assessed as reduction in cell viability up to 20 uM. The data set is classed as cell-based. To be noted: human.
Another data set deals with HEK293. As to the kind of experiment: Toxicity in HEK293 cells assessed as effect on total protein up to 200 uM after 10 mins. In kind it is cell-based. The note with it: human, hek293, 10 min. The procedure, abridged: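 HEK293-mock cells were exposed to 100 or 200 μM for 10 min, and total cellular protein was then measured.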

The text below walks through data of ChEMBL document CHEMBL4257448, “Deciphering the origins of molecular toxicity of combretastatin A4 and its glycoconjugates: interactions with major drug transporters and their safety profiles in vitro and in vivo” (Medchemcomm, 2017).

One may read the IC50 as the concentration that gives 50% inhibition. As for `COc1ccc(/C=C\c2cc(OC)c(OC)c(OC)c2)cc1O[C@@H]1O[C@H](CO)[C@@H](O)[C@H](O)[C@H]1O`, the IC50 in data set [1] and in data set [3] was greater than 200 µM in each case. Further, the “inhibition (INH)” value in data set [1] and in data set [3] was “Dose-dependent effect” in each case. Also, the MTD at 72 h in data set [2] came out at 400 mg/kg. Further, in data set [4], the Drug uptake result is recorded as “Not Active”. Also, the results for the Activity entry (in data set [5]; in the data set on HEK293) were “Toxic” and “Non-Toxic”, respectively.

`COc1ccc(/C=C\c2cc(OC)c(OC)c(OC)c2)cc1O` [COMBRETASTATIN A4]: the IC50 in data set [1] was determined as 41.4 µM; in data set [3], 61.9 µM. In addition, the “inhibition (INH)” value in data set [1] and in data set [3] was “Dose-dependent effect” throughout. The MTD at 72 h in data set [2] was found to be 25 mg/kg. Also, in data set [4], the Drug uptake result was “Active”. For the same compound, the Activity entry in data set [5] is recorded as “Toxic”; in the data set on HEK293, “Non-Toxic”.
